According to ChEMBL document CHEMBL2346629, “Discovery and characterization of novel allosteric FAK inhibitors” (Eur J Med Chem, 2013):

How the values were obtained:
[1] = target: T1, Protein-tyrosine kinase 2-beta (Homo sapiens, UniProt Q14289); assay: Inhibition of human 6His-tagged unphosphorylated PYK2 (1 to 967) using Poly-(GT)-biotin as substrate by AlphaScreen assay in presence of [gamma-33P]ATP
[2] = target: T1, Protein-tyrosine kinase 2-beta; assay: Inhibition of human GST-tagged phosphorylated full length PYK2 (1 to 967) using Poly-(GT)-biotin as substrate by HTRF analysis in presence of [gamma-33P]ATP
[3] = Inhibition of PDGFRa D824V mutant (unknown origin) using [gamma-33P]ATP; parameters: species or system Homo sapiens
[4] = target: Tyrosine-protein kinase Yes (Homo sapiens, UniProt P07947); assay: Inhibition of YES (unknown origin) using [gamma-33P]ATP
Method in brief: (§1)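 Radiometric kinase profiling service covering 288 kinases (261 wild-type, 27 mutant). Inhibition was read as incorporation from [γ-³³P]ATP.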

[5] = target: Mast/stem cell growth factor receptor Kit (Homo sapiens, UniProt P10721, D816V); assay: Inhibition of c-Kit D816V mutant (unknown origin) using [gamma-33P]ATP; method in brief: as §1
Chain of Mast/stem cell growth factor receptor Kit (P10721 26-976 D816V limits assumed): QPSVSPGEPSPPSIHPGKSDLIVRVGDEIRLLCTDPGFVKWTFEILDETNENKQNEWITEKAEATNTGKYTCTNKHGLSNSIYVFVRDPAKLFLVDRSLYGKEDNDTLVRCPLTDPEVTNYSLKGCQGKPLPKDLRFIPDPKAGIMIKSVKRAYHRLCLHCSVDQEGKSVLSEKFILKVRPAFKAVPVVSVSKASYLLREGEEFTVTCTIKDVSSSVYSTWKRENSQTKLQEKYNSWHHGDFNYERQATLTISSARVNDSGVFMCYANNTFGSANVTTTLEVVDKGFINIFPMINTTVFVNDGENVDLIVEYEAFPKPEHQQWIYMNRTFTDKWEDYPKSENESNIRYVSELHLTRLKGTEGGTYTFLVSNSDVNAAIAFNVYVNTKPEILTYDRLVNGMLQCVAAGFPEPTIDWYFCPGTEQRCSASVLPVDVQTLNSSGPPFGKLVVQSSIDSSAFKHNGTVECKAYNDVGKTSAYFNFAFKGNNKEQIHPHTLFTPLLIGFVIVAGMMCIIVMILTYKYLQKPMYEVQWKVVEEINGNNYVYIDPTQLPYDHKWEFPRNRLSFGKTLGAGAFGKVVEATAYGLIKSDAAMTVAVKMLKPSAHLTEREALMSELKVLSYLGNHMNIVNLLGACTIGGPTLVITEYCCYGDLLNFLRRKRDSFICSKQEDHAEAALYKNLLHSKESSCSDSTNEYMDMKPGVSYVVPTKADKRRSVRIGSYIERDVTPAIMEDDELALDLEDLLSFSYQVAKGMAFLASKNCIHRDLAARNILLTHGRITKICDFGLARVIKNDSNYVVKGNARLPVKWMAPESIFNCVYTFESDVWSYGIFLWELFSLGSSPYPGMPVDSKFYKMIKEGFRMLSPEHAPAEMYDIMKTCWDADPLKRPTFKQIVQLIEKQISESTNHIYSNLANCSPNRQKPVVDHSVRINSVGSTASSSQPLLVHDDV

[6] = target: Mitogen-activated protein kinase kinase kinase 9 (Homo sapiens, UniProt P80192); assay: Inhibition of MLK1 (unknown origin) using [gamma-33P]ATP; method in brief: as §1
Chain of Mitogen-activated protein kinase kinase kinase 9 (P80192 whole entry): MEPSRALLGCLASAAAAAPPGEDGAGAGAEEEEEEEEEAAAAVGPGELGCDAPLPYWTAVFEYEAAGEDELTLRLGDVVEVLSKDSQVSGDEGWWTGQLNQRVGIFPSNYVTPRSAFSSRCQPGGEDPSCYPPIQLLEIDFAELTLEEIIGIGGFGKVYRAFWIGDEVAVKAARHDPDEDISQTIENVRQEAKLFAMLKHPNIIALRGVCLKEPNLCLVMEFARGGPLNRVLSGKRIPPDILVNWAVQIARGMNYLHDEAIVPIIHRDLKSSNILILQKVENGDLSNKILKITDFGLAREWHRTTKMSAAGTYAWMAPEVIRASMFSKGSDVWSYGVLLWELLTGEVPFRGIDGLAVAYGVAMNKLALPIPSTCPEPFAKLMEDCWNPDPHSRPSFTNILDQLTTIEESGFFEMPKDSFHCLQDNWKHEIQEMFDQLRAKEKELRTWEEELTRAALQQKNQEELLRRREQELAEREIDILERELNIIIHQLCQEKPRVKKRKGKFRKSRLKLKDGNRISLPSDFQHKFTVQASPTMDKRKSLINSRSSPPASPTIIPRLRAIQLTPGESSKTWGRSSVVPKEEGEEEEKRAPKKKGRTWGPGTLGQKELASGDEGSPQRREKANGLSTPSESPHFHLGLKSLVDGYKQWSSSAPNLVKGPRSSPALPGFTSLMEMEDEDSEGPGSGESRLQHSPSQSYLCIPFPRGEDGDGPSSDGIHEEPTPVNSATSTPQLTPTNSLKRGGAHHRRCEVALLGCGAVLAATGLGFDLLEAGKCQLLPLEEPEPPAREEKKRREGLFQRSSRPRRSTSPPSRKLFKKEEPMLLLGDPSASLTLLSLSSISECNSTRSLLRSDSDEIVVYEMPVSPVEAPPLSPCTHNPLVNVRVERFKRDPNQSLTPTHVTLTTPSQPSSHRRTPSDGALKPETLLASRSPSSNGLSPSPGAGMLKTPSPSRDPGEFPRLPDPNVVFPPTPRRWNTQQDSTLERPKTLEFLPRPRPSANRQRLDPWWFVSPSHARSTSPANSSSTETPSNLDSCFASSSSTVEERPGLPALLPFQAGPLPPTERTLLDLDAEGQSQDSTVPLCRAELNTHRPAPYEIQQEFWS

[7] = target: Mitogen-activated protein kinase kinase kinase kinase 4 (Homo sapiens, UniProt O95819); assay: Inhibition of HGK (unknown origin) using [gamma-33P]ATP; method in brief: as §1
[8] = target: Myosin light chain kinase, smooth muscle (Homo sapiens, UniProt Q15746); assay: Inhibition of MLCK (unknown origin) using [gamma-33P]ATP; method in brief: as §1
[9] = target: Mitogen-activated protein kinase kinase kinase kinase 2 (Homo sapiens, UniProt Q12851); assay: Inhibition of GCK (unknown origin) using [gamma-33P]ATP; method in brief: as §1
Chain of Mitogen-activated protein kinase kinase kinase kinase 2 (Q12851 whole entry): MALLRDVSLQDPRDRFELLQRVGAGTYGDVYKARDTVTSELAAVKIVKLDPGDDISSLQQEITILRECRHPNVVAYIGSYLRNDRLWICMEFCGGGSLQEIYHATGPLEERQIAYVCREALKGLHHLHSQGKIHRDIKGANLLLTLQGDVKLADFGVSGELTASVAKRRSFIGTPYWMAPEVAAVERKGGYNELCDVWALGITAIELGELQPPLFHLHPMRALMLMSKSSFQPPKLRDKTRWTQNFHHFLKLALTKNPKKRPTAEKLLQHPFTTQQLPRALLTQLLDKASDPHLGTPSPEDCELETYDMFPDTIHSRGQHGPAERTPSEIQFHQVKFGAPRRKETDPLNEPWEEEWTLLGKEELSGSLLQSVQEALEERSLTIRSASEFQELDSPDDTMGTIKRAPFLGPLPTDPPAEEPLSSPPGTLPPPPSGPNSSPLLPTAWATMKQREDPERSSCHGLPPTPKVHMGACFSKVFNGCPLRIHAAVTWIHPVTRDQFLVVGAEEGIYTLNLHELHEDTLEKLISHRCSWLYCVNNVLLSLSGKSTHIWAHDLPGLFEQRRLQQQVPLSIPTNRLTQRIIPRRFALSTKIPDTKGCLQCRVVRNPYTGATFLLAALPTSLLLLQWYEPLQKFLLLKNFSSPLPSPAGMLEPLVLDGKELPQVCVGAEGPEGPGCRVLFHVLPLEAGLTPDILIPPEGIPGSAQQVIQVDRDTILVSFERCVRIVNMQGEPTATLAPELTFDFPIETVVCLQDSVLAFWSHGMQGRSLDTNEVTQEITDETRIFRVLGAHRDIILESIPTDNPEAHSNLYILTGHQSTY

[10] = target: Tyrosine-protein kinase Fgr (Homo sapiens, UniProt P09769); assay: Inhibition of FGR (unknown origin) using [gamma-33P]ATP
Method in brief: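 Reaction Biology HotSpot radiometric profiling panel of 288 kinases (261 wild-type, 27 mutant). Kinase activity was read out by incorporation of [γ-33P]ATP.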

[11] = target: Tyrosine-protein kinase Fyn (Homo sapiens, UniProt P06241); assay: Inhibition of FYN (unknown origin) using [gamma-33P]ATP; method in brief: as §1
[12] = target: Serine/threonine-protein kinase Chk2 (Homo sapiens, UniProt O96017); assay: Inhibition of CHK2 (unknown origin) using [gamma-33P]ATP
Method in brief: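 Radiometric profiling across 288 kinases (261 wild-type, 27 mutant), run as an outsourced service. Inhibition read out as [gamma-33P]ATP incorporation into substrate.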

[13] = target: T2, Focal adhesion kinase 1 (Homo sapiens, UniProt Q05397); assay: Inhibition of human FLAG-tagged unphosphorylated full length FAK expressed in baculovirus expression system incubated for 60 mins prior to 1000 uM of ATP addition by AlphaScreen assay
T2 sequence (Q05397 whole entry): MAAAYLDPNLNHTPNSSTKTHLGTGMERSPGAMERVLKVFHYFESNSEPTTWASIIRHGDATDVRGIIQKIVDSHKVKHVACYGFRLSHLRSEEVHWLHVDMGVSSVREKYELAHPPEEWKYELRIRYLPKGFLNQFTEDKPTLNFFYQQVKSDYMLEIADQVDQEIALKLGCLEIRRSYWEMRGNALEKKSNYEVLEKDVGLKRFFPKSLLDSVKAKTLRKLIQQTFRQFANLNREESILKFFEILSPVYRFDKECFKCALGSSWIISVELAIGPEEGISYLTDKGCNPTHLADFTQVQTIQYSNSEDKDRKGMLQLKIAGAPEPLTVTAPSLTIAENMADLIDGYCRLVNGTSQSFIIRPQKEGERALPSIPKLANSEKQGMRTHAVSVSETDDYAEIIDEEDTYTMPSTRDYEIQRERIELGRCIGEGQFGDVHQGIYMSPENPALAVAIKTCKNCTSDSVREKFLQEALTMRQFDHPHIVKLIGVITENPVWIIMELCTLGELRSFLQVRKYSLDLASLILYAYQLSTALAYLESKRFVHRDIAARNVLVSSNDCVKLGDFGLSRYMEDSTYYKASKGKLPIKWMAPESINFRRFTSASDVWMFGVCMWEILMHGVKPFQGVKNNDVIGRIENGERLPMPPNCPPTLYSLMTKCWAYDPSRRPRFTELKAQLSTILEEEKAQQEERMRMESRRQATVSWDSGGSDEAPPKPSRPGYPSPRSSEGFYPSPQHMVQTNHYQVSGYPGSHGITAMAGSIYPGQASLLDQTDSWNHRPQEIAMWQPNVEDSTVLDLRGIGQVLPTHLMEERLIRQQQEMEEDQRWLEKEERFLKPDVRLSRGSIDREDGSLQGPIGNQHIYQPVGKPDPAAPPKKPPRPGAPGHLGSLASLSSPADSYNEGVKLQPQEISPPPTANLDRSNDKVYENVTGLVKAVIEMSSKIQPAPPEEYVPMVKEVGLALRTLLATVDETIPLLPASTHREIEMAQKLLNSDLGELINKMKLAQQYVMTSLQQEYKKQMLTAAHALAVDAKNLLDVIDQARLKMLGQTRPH

[14] = target: T2, Focal adhesion kinase 1; assay: Inhibition of human FLAG-tagged unphosphorylated full length FAK expressed in baculovirus expression system incubated for 5 mins prior to 1000 uM of ATP addition by AlphaScreen assay
[15] = target: T2, Focal adhesion kinase 1; assay: Inhibition of human FLAG-tagged unphosphorylated full length FAK expressed in baculovirus expression system incubated for 60 mins prior to 0.5 uM of ATP addition by AlphaScreen assay
[16] = target: T2, Focal adhesion kinase 1; assay: Inhibition of human FLAG-tagged unphosphorylated full length FAK expressed in baculovirus expression system incubated for 5 mins prior to 0.5 uM ATP addition by AlphaScreen assay
[17] = target: T2, Focal adhesion kinase 1; assay: Inhibition of human GST-tagged phosphorylated full length FAK incubated for 60 mins prior to 1000 uM of ATP addition by HTRF analysis
[18] = target: T2, Focal adhesion kinase 1; assay: Inhibition of human GST-tagged phosphorylated full length FAK incubated for 5 mins prior to 1000 uM of ATP addition by HTRF analysis
[19] = target: T2, Focal adhesion kinase 1; assay: Inhibition of human GST-tagged phosphorylated full length FAK incubated for 60 mins prior to 0.5 uM of ATP addition by HTRF analysis
[20] = target: T2, Focal adhesion kinase 1; assay: Inhibition of human GST-tagged phosphorylated full length FAK incubated for 5 mins prior to 0.5 uM of ATP addition by HTRF analysis
[21] = target: T2, Focal adhesion kinase 1
[22] = target: T2, Focal adhesion kinase 1; remark: listed apart in the source
[23] = target: T2, Focal adhesion kinase 1; remark: listed apart in the source
[24] = target: T2, Focal adhesion kinase 1; remark: listed apart in the source

T1 sequence (Q14289 whole entry): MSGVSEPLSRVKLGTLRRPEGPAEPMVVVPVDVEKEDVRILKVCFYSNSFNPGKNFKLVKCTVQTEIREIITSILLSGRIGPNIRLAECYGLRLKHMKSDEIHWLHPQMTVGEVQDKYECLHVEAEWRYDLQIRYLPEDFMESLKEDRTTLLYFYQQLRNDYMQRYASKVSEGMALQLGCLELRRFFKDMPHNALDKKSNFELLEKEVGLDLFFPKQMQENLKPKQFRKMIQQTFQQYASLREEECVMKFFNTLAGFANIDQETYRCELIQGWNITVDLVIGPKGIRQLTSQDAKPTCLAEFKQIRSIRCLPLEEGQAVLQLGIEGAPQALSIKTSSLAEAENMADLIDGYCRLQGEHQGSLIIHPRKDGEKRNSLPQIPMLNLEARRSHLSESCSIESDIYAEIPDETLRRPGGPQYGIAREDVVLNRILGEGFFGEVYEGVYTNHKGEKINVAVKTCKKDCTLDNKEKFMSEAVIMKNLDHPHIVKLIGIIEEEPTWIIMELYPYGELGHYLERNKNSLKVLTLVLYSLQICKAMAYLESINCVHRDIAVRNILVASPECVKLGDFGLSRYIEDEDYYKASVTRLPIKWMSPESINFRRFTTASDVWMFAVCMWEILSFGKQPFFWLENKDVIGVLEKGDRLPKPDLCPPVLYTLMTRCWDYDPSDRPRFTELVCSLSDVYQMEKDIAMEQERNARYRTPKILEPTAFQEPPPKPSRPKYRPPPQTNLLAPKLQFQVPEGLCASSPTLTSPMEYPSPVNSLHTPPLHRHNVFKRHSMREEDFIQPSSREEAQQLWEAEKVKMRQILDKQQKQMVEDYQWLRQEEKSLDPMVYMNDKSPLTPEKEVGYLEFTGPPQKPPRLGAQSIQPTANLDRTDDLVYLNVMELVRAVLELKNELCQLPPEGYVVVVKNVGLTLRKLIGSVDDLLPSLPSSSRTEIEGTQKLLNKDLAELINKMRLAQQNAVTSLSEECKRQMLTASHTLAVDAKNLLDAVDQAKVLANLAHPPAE

Row | IC50 [4] | IC50 [5] | IC50 [6] | IC50 [7] | IC50 [8] | IC50 [9] | IC50 [10] | IC50 [11] | IC50 [12] | SMILES | also measured
1 | > 10 µM | > 10 µM | > 10 µM | > 10 µM | > 10 µM | > 10 µM | > 10 µM | > 10 µM | > 10 µM | CCc1ccc(-c2ccc3c(c2)-c2c(cnn2CC)S(=O)(=O)N3C)cc1 | IC50 [1]: > 30 µM; IC50 [2]: > 30 µM; IC50 [3]: > 10 µM; IC50 [13]: 3.2 µM; IC50 [14]: > 10 µM; IC50 [15]: 3.2 µM; IC50 [16]: > 10 µM; IC50 [17]: > 30 µM; IC50 [18]: > 30 µM; IC50 [19]: > 30 µM; IC50 [20]: > 30 µM; IC50 [21]: 1 µM; IC50 [22]: 3 µM; IC50 [23]: 1.3 µM; IC50 [24]: 1.6 µM
2 | 1.8 µM | 2.8 µM | 0.37 µM | 1.6 µM | 4 µM | 3 µM | 1.9 µM | 2.8 µM | 3.4 µM | CCc1ccc(-c2ccc3c(c2)-c2n[nH]cc2S(=O)(=O)N3C)cc1 | 
